In ChEMBL document CHEMBL1122341, “Prostaglandin isosteres. 2. Chain-modified thiazolidinone prostaglandin analogues as renal vasodilators” (1983):

Experiments:
[1] = tested on: Canis familiaris; test: Effect on lower aortic blood flow in conscious dogs dosed at 5 mg/kg, observed at 4-5 h; assay type: functional, Canis lupus familiaris, Aorta
Outline: (§1)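 Conscious dogs; aortic catheter for blood pressure and heart rate, with renal and lower aortic blood flow monitored. After a 30-min control period the compound was given orally and the variables were followed for a further 5 h, recorded every 2 min. Readings were averaged over the control period and each hourly postdose period; means ± SE.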

[2] = tested on: Canis familiaris; test: Percent change in renal resistance in anesthetized dogs after infusion of compound at 50 nM/kg/min; assay type: functional, Canis lupus familiaris
[3] = tested on: Canis familiaris; test: Effect on renal blood flow in conscious dogs dosed at 5 mg/kg, observed at 0-1 h; assay type: functional, Canis lupus familiaris; outline: as §1
[4] = tested on: Canis familiaris; test: Effect on lower arterial blood pressure in conscious dogs dosed at 5 mg/kg, observed at 3-4 h; assay type: functional, Canis lupus familiaris; outline: as §1
[5] = tested on: Canis familiaris; test: Effect on lower arterial blood pressure in conscious dogs dosed at 5 mg/kg, observed at 2-3 h; assay type: functional, Canis lupus familiaris; outline: as §1
[6] = tested on: Canis familiaris; test: Effect on heart rate in conscious dogs dosed at 5 mg/kg, observed at 4-5 h; assay type: functional, Canis lupus familiaris; outline: as §1
[7] = tested on: Canis familiaris; test: Effect on renal plasma flow in conscious dogs dosed at 0.2 mg/kg (pretreatment); assay type: functional, Canis lupus familiaris
Outline: (§2)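 Trained conscious female mongrel dogs, postabsorptive, given 500 mL tap water orally 1-1.5 h beforehand. Effective renal plasma flow was taken as renal p-aminohippurate clearance: priming 8 mg/kg iv, then 0.3 (mg/kg)/min in isotonic NaCl. Two 30-min control clearance periods, a single iv dose (Na salt, aqueous), then four 30-min periods. Plasma sampled at midpoints; means ± SEM.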

[8] = tested on: Canis familiaris; test: Effect on lower aortic blood flow in conscious dogs dosed at 5 mg/kg, observed at 3-4 h; assay type: functional, Canis lupus familiaris, Aorta; outline: as §1
[9] = tested on: Canis familiaris; test: Effect on heart rate in conscious dogs dosed at 5 mg/kg, observed at 0-1 h; assay type: functional, Canis lupus familiaris; outline: as §1
[10] = tested on: Canis familiaris; test: Effect on lower arterial blood pressure in conscious dogs dosed at 5 mg/kg, observed at 0-1 h; assay type: functional, Canis lupus familiaris; outline: as §1
[11] = tested on: Canis familiaris; test: Effect on renal plasma flow in conscious dogs dosed at 0.1 mg/kg (post-treatment); assay type: functional, Canis lupus familiaris; outline: as §2
[12] = tested on: Canis familiaris; test: Percent change in renal plasma flow in conscious dogs dosed at 0.05 mg/kg; assay type: functional, Canis lupus familiaris; outline: as §2
[13] = tested on: Canis familiaris; test: Percent change in renal resistance in anesthetized dogs after infusion of compound at 25 nM/kg/min; assay type: functional, Canis lupus familiaris
[14] = tested on: Canis familiaris; test: Effect on renal plasma flow in conscious dogs dosed at 0.05 mg/kg (pretreatment); assay type: functional, Canis lupus familiaris; outline: as §2
[15] = tested on: Canis familiaris; test: Effect on lower aortic blood flow in conscious dogs dosed at 5 mg/kg, observed at 1-2 h; assay type: functional, Canis lupus familiaris, Aorta; outline: as §1
[16] = tested on: Canis familiaris; test: Percent change in renal resistance in anesthetized dogs after infusion of compound at 10 nM/kg/min; assay type: functional, Canis lupus familiaris
Outline: (§3)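 Vinbarbital-anesthetized dogs with an electromagnetic flow probe on the left renal artery and an aortic catheter for pressure. Saline was infused intrarenally for 30 min as pretreatment. Percent change was calculated from the maximum decrease in renal resistance versus pretreatment.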

[17] = tested on: Canis familiaris; test: Percent change in renal plasma flow in conscious dogs dosed at 0.2 mg/kg; assay type: functional, Canis lupus familiaris; outline: as §2
[18] = tested on: Canis familiaris; test: Effect on renal plasma flow in conscious dogs dosed at 0.2 mg/kg (post-treatment); assay type: functional, Canis lupus familiaris; outline: as §2
[19] = tested on: Canis familiaris; test: Effect on lower aortic blood flow in conscious dogs dosed at 5 mg/kg, observed at 0-1 h; assay type: functional, Canis lupus familiaris, Aorta; outline: as §1
[20] = tested on: Canis familiaris; test: Effect on lower arterial blood pressure in conscious dogs dosed at 5 mg/kg, observed at 4-5 h; assay type: functional, Canis lupus familiaris; outline: as §1
[21] = tested on: Canis familiaris; test: Effect on heart rate in conscious dogs dosed at 5 mg/kg, observed at 1-2 h; assay type: functional, Canis lupus familiaris; outline: as §1
[22] = tested on: Canis familiaris; test: Effect on renal blood flow in conscious dogs dosed at 5 mg/kg, observed at 2-3 h; assay type: functional, Canis lupus familiaris, Kidney; outline: as §1
[23] = tested on: Canis familiaris; test: Effect on heart rate in conscious dogs dosed at 5 mg/kg, observed at 2-3 h; assay type: functional, Canis lupus familiaris; outline: as §1
[24] = tested on: Canis familiaris; test: Effect on renal plasma flow in conscious dogs dosed at 0.05 mg/kg (post-treatment); assay type: functional, Canis lupus familiaris; outline: as §2
[25] = tested on: Canis familiaris; test: Effect on lower arterial blood pressure in conscious dogs dosed at 5 mg/kg, observed at 1-2 h; assay type: functional, Canis lupus familiaris; outline: as §1
[26] = tested on: Canis familiaris; test: Effect on renal blood flow in conscious dogs dosed at 5 mg/kg, observed at 4-5 h; assay type: functional, Canis lupus familiaris; outline: as §1
[27] = tested on: Canis familiaris; test: Percent change in renal plasma flow in conscious dogs dosed at 0.1 mg/kg; assay type: functional, Canis lupus familiaris; outline: as §2
[28] = tested on: Canis familiaris; test: Effect on renal plasma flow in conscious dogs dosed at 0.1 mg/kg (pretreatment); assay type: functional, Canis lupus familiaris; outline: as §2
[29] = tested on: Canis familiaris; test: Effect on renal blood flow in conscious dogs dosed at 5 mg/kg, observed at 3-4 h; assay type: functional, Canis lupus familiaris; outline: as §1
[30] = tested on: Canis familiaris; test: Effect on renal blood flow in conscious dogs dosed at 5 mg/kg, observed at 1-2 h; assay type: functional, Canis lupus familiaris, Kidney; outline: as §1
[31] = tested on: Canis familiaris; test: Effect on heart rate in conscious dogs dosed at 5 mg/kg, observed at 3-4 h; assay type: functional, Canis lupus familiaris; outline: as §1
[32] = tested on: Canis familiaris; test: Effect on lower aortic blood flow in conscious dogs dosed at 5 mg/kg, observed at 2-3 h; assay type: functional, Canis lupus familiaris, Aorta; outline: as §1
[33] = tested on: Canis familiaris; test: Effect on renal plasma flow in conscious dogs dosed at 0.4 mg/kg (post-treatment); assay type: functional, Canis lupus familiaris; outline: as §2
[34] = tested on: Canis familiaris; test: Percent change in renal plasma flow in conscious dogs dosed at 0.4 mg/kg; assay type: functional, Canis lupus familiaris; outline: as §2
[35] = tested on: Canis familiaris; test: Percent change in renal plasma flow in conscious dogs dosed at 10 mg/kg; assay type: functional, Canis lupus familiaris; outline: as §2
[36] = tested on: Canis familiaris; test: Effect on renal plasma flow in conscious dogs dosed at 0.4 mg/kg (pretreatment); assay type: functional, Canis lupus familiaris; outline: as §2
[37] = tested on: Canis familiaris; test: Effect on renal plasma flow in conscious dogs dosed at 10 mg/kg (pretreatment); assay type: functional, Canis lupus familiaris; outline: as §2
[38] = tested on: Canis familiaris; test: Effect on renal plasma flow in conscious dogs dosed at 10 mg/kg (post-treatment); assay type: functional, Canis lupus familiaris; outline: as §2
[39] = tested on: Canis familiaris; test: Percent change in renal plasma flow in conscious dogs dosed at 0.025 mg/kg; assay type: functional, Canis lupus familiaris; outline: as §2
[40] = tested on: Canis familiaris; test: Effect on renal plasma flow in conscious dogs dosed at 0.025 mg/kg (pretreatment); assay type: functional, Canis lupus familiaris; outline: as §2
[41] = tested on: Canis familiaris; test: Effect on renal plasma flow in conscious dogs dosed at 0.025 mg/kg (post-treatment); assay type: functional, Canis lupus familiaris; outline: as §2
[42] = tested on: Canis familiaris; test: Percent change in renal resistance in anesthetized dogs after infusion of compound at 60 nM/kg/min; assay type: functional, Canis lupus familiaris; settings: in the assay text read “60 ng/kg/min” for “60 nM/kg/min”; outline: as §3
[43] = tested on: Canis familiaris; test: Percent change in renal resistance in anesthetized dogs after infusion of compound at 110 nM/kg/min; assay type: functional, Canis lupus familiaris; outline: as §3
[44] = dose 1 mg/kg, in the assay text read “dosed at 1 mg/kg” for “dosed at 5 mg/kg”

SMILES	Mean LAF [1] [mL/min]	Mean RBF [3] [mL/min]	Mean blood pressure [4] [mmHg]	Mean blood pressure [5] [mmHg]	Mean HR [6] [beats min-1]	Activity [7] [mL/min]	Mean LAF [8] [mL/min]	Mean HR [9] [beats min-1]	Mean blood pressure [10] [mmHg]	Mean LAF [15] [mL/min]	Mean LAF [19] [mL/min]	Mean blood pressure [20] [mmHg]	Mean HR [21] [beats min-1]	Mean HR [23] [beats min-1]	Mean blood pressure [25] [mmHg]	Mean RBF [26] [mL/min]	Mean RBF [29] [mL/min]	Mean RBF [30] [mL/min]	Mean HR [31] [beats min-1]	Mean LAF [32] [mL/min]	also measured
O=C(O)c1ccc(CCCC2SCC(=O)N2CCC2(O)CCCCC2)cc1 (stereo not drawn)	477	179	101	97	136	136	492	122	105	597	486	98	169	144	89	242	233	211	131	521	Change [2]: -28%; Activity [11]: 216 mL/min; Change [12]: 62%; Change [13]: -24%; Activity [14]: 148 mL/min; Change [16]: -13%; Change [17]: 137%; Activity [18]: 322 mL/min; Mean RBF [22, 44]: 226 mL/min; Activity [24]: 240 mL/min; Change [27]: 52%; Activity [28]: 142 mL/min
O=C(O)c1ccc(CCC[C@@H]2SCC(=O)N2CCC2(O)CCCCC2)cc1						138															Activity [33]: 147 mL/min; Change [34]: 8%; Change [17]: 6%; Activity [18]: 146 mL/min; Change [35]: 9%; Activity [36]: 136 mL/min; Activity [37]: 139 mL/min; Activity [38]: 151 mL/min
CCCCCC(O)CCN1C(=O)CSC1CCCc1ccc(C(=O)O)cc1 (stereo not drawn)	510	201	116	116	84		521	103	118	560	546	116	118	107	108	159	183	241	92	625	Mean RBF ([22]; dose 5 mg/kg): 209 mL/min
CCCCCC(O)CCN1C(=O)CSC1CCCCCCC(=O)O (stereo not drawn)	386	181	133	140	76		427	126	123	424	420	132	79	85	146	111	116	110	82	432	Mean RBF ([22]; dose 5 mg/kg): 110 mL/min
O=C(O)c1ccc(CCC[C@H]2SCC(=O)N2CCC2(O)CCCCC2)cc1						143															Change [39]: 54%; Activity [40]: 155 mL/min; Change [12]: 62%; Activity [41]: 239 mL/min; Activity [14]: 178 mL/min; Change [17]: 104%; Activity [18]: 292 mL/min; Activity [24]: 289 mL/min
O=C(O)CCCCCCC1SCC(=O)N1CCC1(O)CCCCC1 (stereo not drawn)	388	97	100	92	88		510	180	59	742	772	104	185	113	74	160	176	150	94	530	Mean RBF [22, 44]: 199 mL/min
CCCCC[C@H](O)/C=C/[C@H]1[C@H](O)CC(=O)[C@@H]1C/C=C\CCCC(=O)O [DINOPROSTONE]																					Change [42]: -29%; Change [16]: -13%; Change [43]: -35%
